Experiments:
[1] = Dissociation constant, pKa of the compound by parallel capillary electrophoresis method; type: physicochemical
Summary of the method: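 pKa determined by a 24-point parallel capillary electrophoresis method, quantitation by UV absorbance at 229 nm.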

[2] = Ratio of unbound drug level in brain to plasma in CD-1 mouse measured at 4 hrs; type: ADME; details: for Kp uu at 4 h: CD-1, mouse, read-out: K(p,uu,brain)
Summary of the method: (§1)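 Male CD-1 mice given 10 mg/kg po, 3 per cohort; plasma and brain collected at 1 and 4 h. Free brain/plasma ratio from unbound concentrations; coverage ratio = free brain concentration divided by HEK293 Aβ₁₋₄₀ cell IC50.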

[3] = Clearance in CD-1 mouse liver microsomes at 1 uM after 20 mins by LC-MS/MS analysis in presence of NADPH; type: ADME, Microsome
Summary of the method: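 Compound at 1 μM incubated with mouse liver microsomes for 20 min at 37 °C with NADPH.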

[4] = Ratio of unbound drug level in brain to plasma in CD-1 mouse measured at 1 hr; type: ADME; details: for Kp uu at 1 h: CD-1, mouse, read-out: K(p,uu,brain); summary of the method: as §1
[5] = test system: Plasma; assay: Unbound plasma concentration in CD-1 mouse at 3 mg/kg, iv and 10 mg/kg, po measured at 4 hrs; type: ADME, organism-based; details: in vivo
Summary of the method: (§2)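 Male CD-1 mice, 3 per cohort, dosed 3 mg/kg iv and 10 mg/kg po; plasma drawn at 1 and 4 h, brains harvested from oral groups only. Formulations varied by compound: 40% PEG 400/10% EtOH/50% H₂O; 30% captisol in H₂O; iv 50 mM citrate in saline (pH 4); po 1% CMC/0.5% Tween/5 mM citrate in H₂O.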

[6] = test system: Brain; assay: Fraction unbound in CD-1 mouse brain at 10 mg/kg, po measured at 4 hrs; type: ADME, organism-based; set-up: dose 10 mg/kg, route oral; details: in vivo
Summary of the method: (§3)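 Male CD-1 mice, 3 per cohort, dosed 10 mg/kg orally; brains harvested at 1 and 4 h.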

[7] = test system: Brain; assay: Fraction unbound in CD-1 mouse brain at 10 mg/kg, po measured at 1 hr; type: ADME, organism-based; set-up: dose 10 mg/kg, route oral; details: in vivo; summary of the method: as §3
[8] = test system: Mus musculus; assay: Hepatic clearance in CD-1 mouse at 3 mg/kg, iv; type: ADME, organism-based, Liver; set-up: dose 3 mg/kg, route intravenous; details: in vivo; summary of the method: as §2
[9] = test system: Plasma; assay: Unbound plasma concentration in CD-1 mouse at 3 mg/kg, iv and 10 mg/kg, po measured at 1 hr; type: ADME, organism-based; details: in vivo; summary of the method: as §2
[10] = Oral bioavailability in CD-1 mouse at 10 mg/kg; type: ADME, organism-based; details: in vivo
[11] = Ratio of unbound drug level in brain to plasma in Hartley guinea pig at 60 mg/kg, po measured at 5 hrs; type: ADME, organism-based, Cavia porcellus; set-up: dose 60 mg/kg, route oral; details: brain and plasma (unbound), read-out: K(p,uu,brain)
Summary of the method: (§4)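 Male Hartley guinea pigs given single oral doses of 30, 60 or 100 mg/kg in 1% CMC/0.5% Tween/5 mM citrate in H₂O, 6–8 animals per cohort. Plasma, brain and CSF sampled at 1–12 h; free brain to free plasma ratio computed.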

[12] = Fraction unbound in Hartley guinea pig brain at 60 mg/kg, po measured at 3 hrs; type: ADME, organism-based, Cavia porcellus; set-up: dose 60 mg/kg, route oral; details: in vivo
[13] = Ratio of unbound drug level in brain to plasma in Hartley guinea pig at 60 mg/kg, po measured at 3 hrs; type: ADME, organism-based, Cavia porcellus; set-up: dose 60 mg/kg, route oral; details: brain and plasma (unbound), read-out: K(p,uu,brain); summary of the method: as §4
[14] = Fraction unbound in Hartley guinea pig brain at 60 mg/kg, po measured at 5 hrs; type: ADME, organism-based, Cavia porcellus; set-up: dose 60 mg/kg, route oral; details: in vivo
[15] = Drug uptake in Hartley guinea pig CSF at 60 mg/kg, po measured at 3 hrs; type: ADME, organism-based, Cavia porcellus, Cerebrospinal fluid; set-up: dose 60 mg/kg, route oral; details: read-out: Drug uptake
Summary of the method: (§5)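 Male Hartley guinea pigs, oral dosing (CMC/Tween/citrate suspension or PEG/EtOH/H₂O solution), six or eight animals per cohort; CSF drug concentration (nM) measured at each time point.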

[16] = Unbound plasma concentration in Hartley guinea pig at 60 mg/kg, po measured at 5 hrs; type: ADME, organism-based, Cavia porcellus; set-up: dose 60 mg/kg, route oral; details: in vivo
Summary of the method: (§6)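 Male Hartley guinea pigs were dosed orally at 30, 60 or 100 mg/kg, with six or eight animals per cohort. The vehicle was either a suspension in 1% CMC/0.5% Tween/5 mM citrate in H₂O or a 40/10/50 PEG/EtOH/H₂O solution, depending on compound. Unbound plasma concentration was sampled at 1–12 h post-dose alongside brain, CSF and CSF Aβ₁₋₄₀.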

[17] = Drug uptake in Hartley guinea pig CSF at 60 mg/kg, po measured at 5 hrs; type: ADME, organism-based, Cavia porcellus, Cerebrospinal fluid; set-up: dose 60 mg/kg, route oral; details: read-out: Drug uptake; summary of the method: as §5
[18] = Unbound plasma concentration in Hartley guinea pig at 60 mg/kg, po measured at 3 hrs; type: ADME, organism-based, Cavia porcellus; set-up: dose 60 mg/kg, route oral; details: in vivo; summary of the method: as §6

Row | SMILES | Kp uu at 4 h [2] | CLhep predicted at 1 µM [3] [mL/min/kg] | Kp uu at 1 h [4] | Cp(f) [5] [nM] | Drug uptake(free) [6] [nM] | Drug uptake(free) [7] [nM] | CLH [8] [mL/min/kg] | Cp(f) [9] [nM] | bioavailability [10] [%] | other results
1 | C[C@@]12COCC[C@H]1Oc1ccc(-c3cccnc3F)cc1[C@@]21COC(N)=N1 (racemic) | – | – | – | – | – | – | – | – | – | pKa [1]: 6.4
2 | CN1C(=O)[C@]2(N=C1N)c1cc(-c3cc(F)cc(Cl)c3)ccc1O[C@H]1CCOC[C@@H]12 (racemic) | 0.029 | 32 | 0.032 | 17 | 0.49 | 0.28 | 22 | 8.7 | 67 | –
3 | CN1C(=O)[C@]2(N=C1N)c1cc(-c3cccnc3F)c(F)cc1O[C@H]1CCOC[C@@H]12 (racemic) | – | 40 | – | – | – | – | – | – | – | –
4 | C[C@H]1OCC[C@H]2Oc3ccc(-c4cccnc4F)cc3[C@]3(N=C(N)N(C)C3=O)[C@H]12 (racemic) | < 0.012 | 51 | 0.027 | 63 | < 0.75 | 7.1 | 72 | 260 | 75 | –
5 | CN1C(=O)[C@]2(N=C1N)c1cc(-c3cccnc3F)ccc1O[C@H]1CCOC[C@@H]12 (racemic) | – | 46 | – | 75 | 8.4 | 11 | 70 | 320 | – | K(p,uu,brain) ([2]; mouse, 4 h): 0.11; K(p,uu,brain) ([4]; mouse, 1 h): 0.034
6 | C[C@]12CCOC[C@@H]1[C@]1(COC(N)=N1)c1cc(-c3cc(F)cc(Cl)c3)ccc1O2 | 0.68 | 57 | 0.76 | 3.7 | 2.5 | 7.2 | 48 | 9.5 | 43 | pKa [1]: 6.7
7 | CN1C(=O)[C@]2(N=C1N)c1cc(-c3cccc(OC(F)F)c3)c(F)cc1O[C@H]1CCOC[C@@H]12 (racemic) | – | 21 | – | – | – | – | – | – | – | –
8 | CN1C(=O)[C@]2(N=C1N)c1cc(-c3cncc(Cl)c3)ccc1O[C@H]1CCOC[C@@H]12 (racemic) | < 0.11 | 54 | 0.038 | 7.5 | < 0.8 | 1 | 110 | 26 | 19 | –
9 | CN1C(=O)[C@]2(N=C1N)c1cc(-c3cccc(C#N)c3)ccc1O[C@H]1CCOC[C@@H]12 | – | – | – | – | – | – | – | – | – | Kp uu at 5 h [11]: 0.085; Drug uptake(free) [12]: 12 nM; Kp uu at 3 h [13]: 0.046; Drug uptake(free) [14]: 6.7 nM; concentration at 3 h [15]: 90 nM; Cp(f) [16]: 79 nM; concentration at 5 h [17]: 40 nM; Cp(f) [18]: 260 nM
10 | C[C@]12CCOC[C@@H]1[C@]1(COC(N)=N1)c1cc(-c3cccnc3F)ccc1O2 (racemic) | – | 61 | – | – | – | – | – | – | – | –
11 | C[C@]12CCOC[C@@H]1[C@]1(COC(N)=N1)c1cc(-c3cncc(Cl)c3)ccc1O2 (racemic) | 0.048 | 60 | 0.082 | 120 | 5.8 | 18 | 34 | 220 | 76 | –
12 | C[C@]12CCOC[C@@H]1[C@]1(COC(N)=N1)c1cc(-c3cccnc3F)c(F)cc1O2 (racemic) | – | 84 | – | – | – | – | – | – | – | –
13 | CN1C(=O)[C@]2(N=C1N)c1cc(-c3cccc(C#N)c3)ccc1O[C@H]1CCOC[C@@H]12 (racemic) | 0.025 | 17 | 0.014 | 170 | 4.3 | 3 | 35 | 210 | 103 | –
14 | C[C@]12CCOC[C@@H]1[C@]1(COC(N)=N1)c1cc(-c3cncc(Cl)c3)c(F)cc1O2 (racemic) | – | 65 | – | – | – | – | – | – | – | –
15 | C[C@H]1OCC[C@H]2Oc3ccc(-c4cccnc4F)cc3[C@@]3(COC(N)=N3)[C@H]12 (racemic) | – | – | – | – | – | – | – | – | – | pKa [1]: 6.4
16 | CN1C(=O)[C@]2(N=C1N)c1cc(-c3cccnc3F)ccc1O[C@H]1CCOC[C@@]12C (racemic) | 0.15 | 55 | 0.036 | 25 | 3.7 | 1.9 | 51 | 53 | 15 | –
17 | CN1C(=O)[C@]2(N=C1N)c1cc(-c3cncc(F)c3)ccc1O[C@H]1CCOC[C@@H]12 (racemic) | < 0.14 | 45 | 0.028 | 17 | < 2.3 | 4.4 | 140 | 160 | 38 | –

Source: ChEMBL document CHEMBL3124885, “Discovery of 7-tetrahydropyran-2-yl chromans: β-site amyloid precursor protein cleaving enzyme 1 (BACE1) inhibitors that reduce amyloid β-protein (Aβ) in the central nervous system” (J Med Chem, 2014)
